Source: ChEMBL document CHEMBL1134374, “High-throughput permeability pH profile and high-throughput alkane/water log P with artificial membranes” (J Med Chem, 2001)

Test: Partition coefficient (logP) (hexadecane)
Assay type: physicochemical
Details: hexadecane/water

First: CC(C)Cc1ccc(C(C)C(=O)O)cc1 (stereo unspecified) [IBUPROFEN]
Second: COCCc1ccc(OCC(O)CNC(C)C)cc1 (stereo unspecified) [METOPROLOL]
The logP of the first is higher: 1.95 for the first, -0.4 for the second.

Going from `CN(C)CCCN1c2ccccc2Sc2ccc(Cl)cc21` [CHLORPROMAZINE] to `C=CCc1ccccc1OCC(O)CNC(C)C` (stereo unspecified) [ALPRENOLOL], the logP falls from 4.7 to 1.3.

Compared with `N=C(N)N/N=C/c1c(Cl)cccc1Cl` [GUANABENZ], `O=C(O)c1ccccc1O` [SALICYLIC ACID] is higher in logP: -1.6 for the first, -1 for the second.

Compared with `O=C1NC(=O)C(c2ccccc2)(c2ccccc2)N1` [PHENYTOIN], `CC(=O)CC(c1ccccc1)c1c(O)c2ccccc2oc1=O` (stereo unspecified) [WARFARIN] is higher in logP: -0.3 for the first, 1 for the second.

Work on `CC(C)(C)NC[C@H](O)COc1nsnc1N1CCOCC1` [TIMOLOL] yielded a logP of -1.

Test: Effective permeability (Pe) across a hexadecane membrane (pH 6.8)
Assay type: ADME
Details: not given
In short: (§1)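 Passive permeation from donor to acceptor across a polycarbonate filter (3 µm pores, 9–10 µm thick) coated with hexadecane left after hexane evaporation. Donor held 50 µg/mL compound in buffer with 5% DMSO and 100 mM KCl; acceptor held buffer with 5% DMSO. Incubated 5 h at room temperature with light shaking. Acceptor UV absorbance read at 260–290 nm. Wells below 5 kΩ resistance discarded.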

Compared with `NC(N)=Nc1nc(CSCCC(N)=NS(N)(=O)=O)cs1` [FAMOTIDINE], `CN/C(=N/CCSCc1nc[nH]c1C)NC#N` [CIMETIDINE] is higher in “Log Pe” value: -4.6 cm s-1 for the first, -4 cm s-1 for the second.

First: Nc1nc2c(ncn2COCCO)c(=O)[nH]1 [ACYCLOVIR]
Second: NC(=O)N1c2ccccc2C=Cc2ccccc21 [CARBAMAZEPINE]
The “Log Pe” value of the first is lower: -4.8 cm s-1 for the first, -3.9 cm s-1 for the second.

Compared with `NS(=O)(=O)c1cc2c(cc1Cl)NCNS2(=O)=O` [HYDROCHLOROTHIAZIDE], `Cc1ccccc1N1C(=O)c2cc(S(N)(=O)=O)c(Cl)cc2NC1C` (stereo unspecified) [METOLAZONE] is higher in “Log Pe” value: -4.7 cm s-1 for the first, -4.6 cm s-1 for the second.

Going from `O=C(O)c1cc(/N=N/c2ccc(S(=O)(=O)Nc3ccccn3)cc2)ccc1O` [SULFASALAZINE] to `CC(=O)CC(c1ccccc1)c1c(O)c2ccccc2oc1=O` (stereo unspecified) [WARFARIN], the “Log Pe” value rises from -4.9 cm s-1 to -3.8 cm s-1.

First: CN(C)CCCN1c2ccccc2Sc2ccc(Cl)cc21 [CHLORPROMAZINE]
Second: C=CCc1ccccc1OCC(O)CNC(C)C (stereo unspecified) [ALPRENOLOL]
The “Log Pe” value of the first is higher: -3.7 cm s-1 for the first, -4 cm s-1 for the second.

First: N=C(N)N/N=C/c1c(Cl)cccc1Cl [GUANABENZ]
Second: COCCc1ccc(OCC(O)CNC(C)C)cc1 (stereo unspecified) [METOPROLOL]
The “Log Pe” value of the first is lower: -5 cm s-1 for the first, -4.2 cm s-1 for the second.

First: O=C1NC(=O)C(c2ccccc2)(c2ccccc2)N1 [PHENYTOIN]
Second: CC(C)(C)NC[C@H](O)COc1nsnc1N1CCOCC1 [TIMOLOL]
The “Log Pe” value of the first is higher: -4 cm s-1 for the first, -4.4 cm s-1 for the second.

Test: Highest effective permeability across hexadecane membrane (pH 4-8)
Assay type: ADME
Details: not given
In short: as §1

Compared with `NC(N)=Nc1nc(CSCCC(N)=NS(N)(=O)=O)cs1` [FAMOTIDINE], `CN/C(=N/CCSCc1nc[nH]c1C)NC#N` [CIMETIDINE] is higher in “Log Pe” value: -4.3 cm s-1 for the first, -4 cm s-1 for the second.

Compared with `Nc1nc2c(ncn2COCCO)c(=O)[nH]1` [ACYCLOVIR], `NC(=O)N1c2ccccc2C=Cc2ccccc21` [CARBAMAZEPINE] is higher in “Log Pe” value: -4.8 cm s-1 for the first, -3.9 cm s-1 for the second.

First: NS(=O)(=O)c1cc2c(cc1Cl)NCNS2(=O)=O [HYDROCHLOROTHIAZIDE]
Second: Cc1ccccc1N1C(=O)c2cc(S(N)(=O)=O)c(Cl)cc2NC1C (stereo unspecified) [METOLAZONE]
The “Log Pe” value of the first is higher: -4.2 cm s-1 for the first, -4.6 cm s-1 for the second.

Going from `O=C(O)c1cc(/N=N/c2ccc(S(=O)(=O)Nc3ccccn3)cc2)ccc1O` [SULFASALAZINE] to `CC(=O)CC(c1ccccc1)c1c(O)c2ccccc2oc1=O` (stereo unspecified) [WARFARIN], the “Log Pe” value rises from -4.9 cm s-1 to -3.8 cm s-1.

First: CN(C)CCCN1c2ccccc2Sc2ccc(Cl)cc21 [CHLORPROMAZINE]
Second: C=CCc1ccccc1OCC(O)CNC(C)C (stereo unspecified) [ALPRENOLOL]
The “Log Pe” value of the first is higher: -3.5 cm s-1 for the first, -4 cm s-1 for the second.

Compared with `N=C(N)N/N=C/c1c(Cl)cccc1Cl` [GUANABENZ], `COCCc1ccc(OCC(O)CNC(C)C)cc1` (stereo unspecified) [METOPROLOL] is higher in “Log Pe” value: -4.4 cm s-1 for the first, -4.2 cm s-1 for the second.

First: O=C1NC(=O)C(c2ccccc2)(c2ccccc2)N1 [PHENYTOIN]
Second: CC(C)(C)NC[C@H](O)COc1nsnc1N1CCOCC1 [TIMOLOL]
The “Log Pe” value of the first is higher: -4 cm s-1 for the first, -4.2 cm s-1 for the second.

Test: Effective permeability corrected for ionization
Assay type: ADME
Details: not given
In short: (§2)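 Derived from hexadecane-membrane Pe measured across a pH range, combined with aqueous pKa. Pe is corrected for ionization to give Pul. Pul is then corrected for the unstirred water layer by the Gutknecht–Tosteson relation to give the intrinsic permeability P0.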

`CC(C)Cc1ccc(C(C)C(=O)O)cc1` (stereo unspecified) [IBUPROFEN] and `COCCc1ccc(OCC(O)CNC(C)C)cc1` (stereo unspecified) [METOPROLOL] are within 0.2 log units of each other in “Log Pe,max” value: -3.7 for the first, -3.6 for the second.

`CN(C)CCCN1c2ccccc2Sc2ccc(Cl)cc21` [CHLORPROMAZINE] and `C=CCc1ccccc1OCC(O)CNC(C)C` (stereo unspecified) [ALPRENOLOL] are the same in “Log Pe,max” value: -3.6 for the first, -3.6 for the second.

Going from `N=C(N)N/N=C/c1c(Cl)cccc1Cl` [GUANABENZ] to `O=C(O)c1ccccc1O` [SALICYLIC ACID], the “Log Pe,max” value rises from -4.9 to -3.4.

First: O=C1NC(=O)C(c2ccccc2)(c2ccccc2)N1 [PHENYTOIN]
Second: CC(=O)CC(c1ccccc1)c1c(O)c2ccccc2oc1=O (stereo unspecified) [WARFARIN]
The “Log Pe,max” value of the first is lower: -4.4 for the first, -3.6 for the second.

For `CC(C)(C)NC[C@H](O)COc1nsnc1N1CCOCC1` [TIMOLOL], the “Log Pe,max” value was -3.6.

Test: Effective permeability measured with HDM assay
Assay type: ADME
Details: not given
In short: as §1

In the case of `CC(C)Cc1ccc(C(C)C(=O)O)cc1` (stereo unspecified) [IBUPROFEN], the “Log Pe,max” value is reported as -3.7.

Test: Intrinsic permeability of the compound
Assay type: ADME
Details: not given
In short: as §2

First: CC(C)Cc1ccc(C(C)C(=O)O)cc1 (stereo unspecified) [IBUPROFEN]
Second: COCCc1ccc(OCC(O)CNC(C)C)cc1 (stereo unspecified) [METOPROLOL]
The “Log Po” value of the first is higher: -0.9 for the first, -2.8 for the second.

First: CN(C)CCCN1c2ccccc2Sc2ccc(Cl)cc21 [CHLORPROMAZINE]
Second: C=CCc1ccccc1OCC(O)CNC(C)C (stereo unspecified) [ALPRENOLOL]
The “Log Po” value of the first is higher: 1.3 for the first, -1.6 for the second.

Going from `N=C(N)N/N=C/c1c(Cl)cccc1Cl` [GUANABENZ] to `O=C(O)c1ccccc1O` [SALICYLIC ACID], the “Log Po” value rises from -4.6 to -3.2.

Compared with `O=C1NC(=O)C(c2ccccc2)(c2ccccc2)N1` [PHENYTOIN], `CC(=O)CC(c1ccccc1)c1c(O)c2ccccc2oc1=O` (stereo unspecified) [WARFARIN] is higher in “Log Po” value: -3.6 for the first, -2.3 for the second.

With `CC(C)(C)NC[C@H](O)COc1nsnc1N1CCOCC1` [TIMOLOL] the “Log Po” value was -3.2.

Test: Intrinsic permeability measured with HDM assay
Assay type: ADME
Details: not given
In short: as §2

In the case of `CC(C)Cc1ccc(C(C)C(=O)O)cc1` (stereo unspecified) [IBUPROFEN], the “Log Po” value is reported as -0.9.

Test: % absorbed in human GI-tract
Assay type: ADME, organism-based
Details: in vivo, read-out: % absorbed

First: NC(N)=Nc1nc(CSCCC(N)=NS(N)(=O)=O)cs1 [FAMOTIDINE]
Second: CN/C(=N/CCSCc1nc[nH]c1C)NC#N [CIMETIDINE]
The Fa of the first is lower: 45% for the first, 95% for the second.

First: NS(=O)(=O)c1cc2c(cc1Cl)NCNS2(=O)=O [HYDROCHLOROTHIAZIDE]
Second: O=C1NC(=O)C(c2ccccc2)(c2ccccc2)N1 [PHENYTOIN]
The Fa of the first is lower: 67% for the first, 90% for the second.

Compared with `CN(C)CCCN1c2ccccc2Sc2ccc(Cl)cc21` [CHLORPROMAZINE], `CC(C)(C)NC[C@H](O)COc1nsnc1N1CCOCC1` [TIMOLOL] is lower in Fa: 100% for the first, 72% for the second.

Test: Partition coefficient (logD6.8)
Assay type: physicochemical
Details: octanol/water, pH 6.8; read-out: logD

First: NC(N)=Nc1nc(CSCCC(N)=NS(N)(=O)=O)cs1 [FAMOTIDINE]
Second: CN/C(=N/CCSCc1nc[nH]c1C)NC#N [CIMETIDINE]
The logD of the first is lower: -0.8 for the first, 0.1 for the second.

Going from `Nc1nc2c(ncn2COCCO)c(=O)[nH]1` [ACYCLOVIR] to `NC(=O)N1c2ccccc2C=Cc2ccccc21` [CARBAMAZEPINE], the logD rises from -2 to 2.4.

Compared with `O=C(O)c1cc(/N=N/c2ccc(S(=O)(=O)Nc3ccccn3)cc2)ccc1O` [SULFASALAZINE], `CC(=O)CC(c1ccccc1)c1c(O)c2ccccc2oc1=O` (stereo unspecified) [WARFARIN] is higher in logD: -0.7 for the first, 0.6 for the second.

Compared with `CN(C)CCCN1c2ccccc2Sc2ccc(Cl)cc21` [CHLORPROMAZINE], `Cc1ccccc1N1C(=O)c2cc(S(N)(=O)=O)c(Cl)cc2NC1C` (stereo unspecified) [METOLAZONE] is higher in logD: 2.9 for the first, 4.1 for the second.

Going from `N=C(N)N/N=C/c1c(Cl)cccc1Cl` [GUANABENZ] to `C=CCc1ccccc1OCC(O)CNC(C)C` (stereo unspecified) [ALPRENOLOL], the logD falls from 0.9 to 0.3.

`COCCc1ccc(OCC(O)CNC(C)C)cc1` (stereo unspecified) [METOPROLOL] and `CC(C)(C)NC[C@H](O)COc1nsnc1N1CCOCC1` [TIMOLOL] are within 0.2 log units of each other in logD: -0.8 for the first, -0.7 for the second.

In the case of `O=C1NC(=O)C(c2ccccc2)(c2ccccc2)N1` [PHENYTOIN], the logD is reported as 2.2.
